Reference: ChEMBL document CHEMBL4043182, “On the synthesis of quinone-based BODIPY hybrids: New insights on antitumor activity and mechanism of action in cancer cells” (Bioorg Med Chem Lett, 2017)

What was measured:
PC-3 = assay: Antiproliferative activity against human PC3 cells after 72 hrs by MTT assay; format: functional, cell-based; conditions: PC-3, 72 h
How it was run: (§1)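 MTT reduction: cancer lines plated at 0.7×10^5 to 0.3×10^6 cells/well, V79 and L929 fibroblasts at 0.5×10^5 cells/well. Compounds in DMSO (0.1%) were given for 24 h at 0.04–40.92 µM or 72 h at 0.04–8.19 µM. Fresh medium with 0.5 mg/mL MTT was added for 3 h, then formazan was dissolved in DMSO and read at 595 nm as % of control. IC50 came from nonlinear regression with 95% CI. Doxorubicin (0.001–1.06 µM) was the positive control. Triplicate, ≥3 repeats.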

SF-295 = assay: Antiproliferative activity against human SF295 cells after 72 hrs by MTT assay; format: functional, cell-based; conditions: SF-295, 72 h; how it was run: as §1
MDA-MB-435 = assay: Antiproliferative activity against human MDA-MB-435 cells after 72 hrs by MTT assay; format: functional, cell-based; conditions: MDA-MB-435, 72 h; how it was run: as §1
SW-620 = assay: Antiproliferative activity against human SW620 cells after 72 hrs by MTT assay; format: functional, cell-based; conditions: SW-620, 72 h; how it was run: as §1
HCT-116 = assay: Antiproliferative activity against human HCT116 cells after 72 hrs by MTT assay; format: functional, cell-based; conditions: HCT-116, 72 h; how it was run: as §1
L929 [1] = assay: Antiproliferative activity against mouse L929 cells after 72 hrs by MTT assay; format: cell-based; conditions: L929, 72 h; how it was run: as §1
V79 [2] = assay: Antiproliferative activity against chinese hamster V79 cells after 72 hrs by MTT assay; format: cell-based; conditions: Cricetulus griseus, V79, 72 h; how it was run: as §1
[3] = Drug uptake in lysosomes of human PC3 cells at 5 uM after 10 mins by LysoTracker Red dye-based confocal microscopic analysis; format: ADME, cell-based; conditions: pc-3, 10 min
How it was run: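 PC3 cells were grown in DMEM with 10% FBS, antibiotics and 2 mM L-glutamine at 37 °C, 5% CO2. Cells were incubated with compound (5 µM) plus LysoTracker Red or MitoTracker Red for 10 min at 37 °C. Live cells were imaged in phenol red-free DMEM by confocal microscopy with a 40X oil objective, exciting at 488 nm (compound) and 543 nm (tracker dyes).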

HL-60 [4] = assay: Antiproliferative activity against human HL60 cells after 24 to 72 hrs by MTT assay; format: functional, cell-based; how it was run: as §1
Jurkat [5] = assay: Antiproliferative activity against human Jurkat cells after 24 to 72 hrs by MTT assay; format: functional, cell-based; how it was run: as §1
L929 [6] = assay: Antiproliferative activity against mouse L929 cells at 0.04 to 40.92 uM after 24 to 72 hrs by MTT assay; format: cell-based; conditions: l929, 40.92 µM; how it was run: as §1
V79 [7] = assay: Antiproliferative activity against chinese hamster V79 cells at 0.04 to 40.92 uM after 24 to 72 hrs by MTT assay; format: cell-based, Cricetulus griseus; conditions: v79, 40.92 µM; how it was run: as §1
[8] = Selectivity index, ratio of IC50 for mouse L929 cells to IC50 for human HL60 cells; format: functional
How it was run: (§2)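 Selectivity index is the ratio of the IC50 in a non-cancer murine line (V79 or L929) to the IC50 in the cancer line. […] MTT was 0.5 mg/mL for 3 h, formazan dissolved in DMSO and read at 595 nm as % of control. IC50s were derived by nonlinear regression; triplicate, at least three repeats.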

[9] = Selectivity index, ratio of IC50 for chinese hamster V79 cells to IC50 for human HL60 cells; format: functional; how it was run: as §2
[10] = Selectivity index, ratio of IC50 for mouse L929 cells to IC50 for human Jurkat cells; format: functional; how it was run: as §2
[11] = Selectivity index, ratio of IC50 for chinese hamster V79 cells to IC50 for human Jurkat cells; format: functional; how it was run: as §2
HL-60 [12] = assay: Induction of oxidative stress in human HL60 cells assessed as total intracellular thiol levels at 5 uM after 24 hrs by spectrophotometric analysis (reference value: 3.61 +/- 0.22 microg/mg); format: functional
HL-60 [13] = assay: Induction of oxidative stress in human HL60 cells assessed as total intracellular thiol levels at 5 uM treated 24 hrs post NAC addition measured after 24 hrs by spectrophotometric analysis (reference value: 3.61 +/- 0.22 microg/mg); format: functional
How it was run: (§3)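 Cells were pretreated 24 h with 5 mM NAC, then exposed 24 h to test compound at 5 µM. Controls received 0.1% DMSO. Extracts were prepared by sonication and HClO4 precipitation, then neutralized with KOH. Total glutathione was read by DTNB/glutathione reductase/NADPH rate at 412 nm. GSSG was measured after 4-vinylpyridine (0.1%, 1 h, RT) and GSH derived by difference. Values are normalized to protein, triplicates, three independent runs.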

HL-60 [14] = assay: Induction of oxidative stress in human HL60 cells assessed as total GSH levels at 5 uM after 24 hrs by spectrophotometric analysis (reference value: 3.01 +/- 0.11 microg/mg); format: functional
HL-60 [15] = assay: Induction of oxidative stress in human HL60 cells assessed as total GSH levels at 5 uM treated 24 hrs post NAC addition measured after 24 hrs by spectrophotometric analysis (reference value: 3.01 +/- 0.11 microg/mg); format: functional; how it was run: as §3
HL-60 [16] = assay: Induction of oxidative stress in human HL60 cells assessed as total GSSG levels at 5 uM after 24 hrs by spectrophotometric analysis (reference value: 0.66 +/- 0.17 microg/mg); format: functional
HL-60 [17] = assay: Induction of oxidative stress in human HL60 cells assessed as total GSSG levels at 5 uM treated 24 hrs post NAC addition measured after 24 hrs by spectrophotometric analysis (reference value: 0.66 +/- 0.17 microg/mg); format: functional; how it was run: as §3
HL-60 [18] = assay: Induction of oxidative stress in human HL60 cells assessed as GSH to GSSG ratio at 5 uM after 24 hrs by spectrophotometric analysis (reference value: 4.53 +/- 0.55 microg/mg); format: functional
HL-60 [19] = assay: Induction of oxidative stress in human HL60 cells assessed as GSH to GSSG ratio at 5 uM treated 24 hrs post NAC addition measured after 24 hrs by spectrophotometric analysis (reference value: 4.53 +/- 0.55 microg/mg); format: functional; how it was run: as §3
Jurkat [20] = assay: Induction of oxidative stress in human Jurkat cells assessed as total intracellular thiol levels at 5 uM after 24 hrs by spectrophotometric analysis (reference value: 3.87 +/- 0.55 microg/mg); format: functional
Jurkat [21] = assay: Induction of oxidative stress in human Jurkat cells assessed as total intracellular thiol levels at 5 uM treated 24 hrs post NAC addition measured after 24 hrs by spectrophotometric analysis (reference value: 3.87 +/- 0.55 microg/mg); format: functional; how it was run: as §3
Jurkat [22] = assay: Induction of oxidative stress in human Jurkat cells assessed as total GSH levels at 5 uM after 24 hrs by spectrophotometric analysis (reference value: 3.02 +/- 0.21 microg/mg); format: functional
Jurkat [23] = assay: Induction of oxidative stress in human Jurkat cells assessed as total GSH levels at 5 uM treated 24 hrs post NAC addition measured after 24 hrs by spectrophotometric analysis (reference value: 3.02 +/- 0.21 microg/mg); format: functional; how it was run: as §3
Jurkat [24] = assay: Induction of oxidative stress in human Jurkat cells assessed as total GSSG levels at 5 uM after 24 hrs by spectrophotometric analysis (reference value: 0.78 +/- 0.33 microg/mg); format: functional
Jurkat [25] = assay: Induction of oxidative stress in human Jurkat cells assessed as total GSSG levels at 5 uM treated 24 hrs post NAC addition measured after 24 hrs by spectrophotometric analysis (reference value: 0.78 +/- 0.33 microg/mg); format: functional; how it was run: as §3
Jurkat [26] = assay: Induction of oxidative stress in human Jurkat cells assessed as GSH to GSSG ratio at 5 uM after 24 hrs by spectrophotometric analysis (reference value: 3.81 +/- 0.22 microg/mg); format: functional
Jurkat [27] = assay: Induction of oxidative stress in human Jurkat cells assessed as GSH to GSSG ratio at 5 uM treated 24 hrs post NAC addition measured after 24 hrs by spectrophotometric analysis (reference value: 3.81 +/- 0.22 microg/mg); format: functional; how it was run: as §3

CC1=CC(C)=[N+]2C1=C(c1ccc(OCc3cn(C4C5=C(OC4(C)C)c4ccccc4C(=O)C5=O)nn3)cc1)c1c(C)cc(C)n1[B-]2(F)F (stereo not drawn)
IC50 (PC-3): 2.39 µM | IC50 (SF-295): > 7.72 µM | IC50 (MDA-MB-435): > 7.72 µM | IC50 (SW-620): > 7.72 µM | IC50 (HCT-116): 2.85 µM | IC50 (L929 [1]): > 7.72 µM | IC50 (V79 [2]): > 7.72 µM | Drug uptake [3]: Metabolite_Detected | IC50 (HL-60 [4]): 0.92 µM | IC50 (Jurkat [5]): 0.94 µM | Activity (L929 [6]): Non-Toxic | Activity (V79 [7]): Non-Toxic | Ratio IC50 [8]: >8.5 | Ratio IC50 [9]: >8.5 | Ratio IC50 [10]: >8.5 | Ratio IC50 [11]: >8.5 | Activity (HL-60 [12]): 3.01 µg/mg | Activity (HL-60 [13]): 2.83 µg/mg | Activity (HL-60 [14]): 0.72 µg/mg | Activity (HL-60 [15]): 1.19 µg/mg | Activity (HL-60 [16]): 2.18 µg/mg | Activity (HL-60 [17]): 1.47 µg/mg | Activity (HL-60 [18]): 0.31 µg/mg | Activity (HL-60 [19]): 0.76 µg/mg | Activity (Jurkat [20]): 3.28 µg/mg | Activity (Jurkat [21]): 3.11 µg/mg | Activity (Jurkat [22]): 0.6 µg/mg | Activity (Jurkat [23]): 1.58 µg/mg | Activity (Jurkat [24]): 2.57 µg/mg | Activity (Jurkat [25]): 1.44 µg/mg | Activity (Jurkat [26]): 0.21 µg/mg | Activity (Jurkat [27]): 1.08 µg/mg

COc1cccc2c1C(=O)c1c(O)c3c(c(O)c1C2=O)C[C@@](O)(C(=O)CO)C[C@@H]3O[C@H]1C[C@H](N)[C@H](O)[C@H](C)O1 [DOXORUBICIN]
IC50 (PC-3): 0.05 µM | IC50 (SF-295): 0.45 µM | IC50 (MDA-MB-435): 0.94 µM | IC50 (SW-620): 0.29 µM | IC50 (L929 [1]): 0.22 µM | IC50 (V79 [2]): 0.25 µM
